Shown are actives, neighbours in structure and some others; about 4% of the full set was active somewhere.
GPR7 antagonist: antagonists of human GPR7 (neuropeptides B/W receptor 1). 290,000 tested, 1.1% active. inhibition, % at 4.4 µM. AID 1861. GPR7-expressing cells, fluorescence antagonist assay; in the data active means inhibition above about 16%, passing the limit was not always enough;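 further: cells stimulated with the agonist NPW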
Target sequence (P48145 whole entry, looked up): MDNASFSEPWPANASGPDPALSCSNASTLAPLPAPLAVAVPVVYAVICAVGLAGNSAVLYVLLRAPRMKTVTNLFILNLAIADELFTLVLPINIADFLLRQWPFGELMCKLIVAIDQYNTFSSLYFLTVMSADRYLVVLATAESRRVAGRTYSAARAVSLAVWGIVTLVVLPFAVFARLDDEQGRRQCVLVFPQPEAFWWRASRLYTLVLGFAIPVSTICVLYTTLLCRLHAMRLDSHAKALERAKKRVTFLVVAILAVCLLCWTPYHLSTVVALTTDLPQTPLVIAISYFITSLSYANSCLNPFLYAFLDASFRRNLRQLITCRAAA
TAAR1 antagonist: antagonists of human TAAR1; CHO RD-HGA16 TAAR1, Fluo-8 calcium fluorescence, antagonist; Q96RJ0; 360,000 tested, 1.5% active; inhibition, % at 3 µM;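 active means inhibition above a per-plate cutoff, the mean inhibition of test compounds on that plate plus 3 SD, cut at about 49% in these data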
Target sequence (Q96RJ0 whole entry, looked up): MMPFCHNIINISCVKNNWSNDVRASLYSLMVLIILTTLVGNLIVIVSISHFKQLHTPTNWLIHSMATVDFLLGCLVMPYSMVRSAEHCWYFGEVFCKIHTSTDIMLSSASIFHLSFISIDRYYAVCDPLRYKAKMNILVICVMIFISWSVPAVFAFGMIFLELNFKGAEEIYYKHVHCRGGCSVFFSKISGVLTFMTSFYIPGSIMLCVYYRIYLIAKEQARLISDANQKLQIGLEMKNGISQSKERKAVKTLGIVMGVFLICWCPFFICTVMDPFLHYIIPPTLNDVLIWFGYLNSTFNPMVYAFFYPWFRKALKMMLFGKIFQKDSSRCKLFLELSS
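Test system: CHO RD-HGA16 cells bearing hTAAR1 | Reagent: β-PEA, EC80 | Compound dosing: 3 µM, single point | Schedule: Dye loading 75 min at 37 °C, then 30 min room temperature | Signal: Calcium fluorescence with Fluo-8 | Evaluation: Percent inhibition of PEA-evoked calcium signal, max/basal emission ratio | Control set: DMSO-only wells and EC80 β-PEA-stimulated wells | Repeats: Singlicate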
DAGLB inh: blocks human DAGLB lipase activity; Q8NCG7; inhibition, % at 5.17 µM; HEK293T DAGLB membrane lysate, EnzChek fluorogenic substrate; 340,000 tested, 0.059% active; in the data active means inhibition above about 34%
TAAR1 ag: agonists of human TAAR1; CHO RD-HGA16 TAAR1, Fluo-8 calcium fluorescence; vehicle wells 0%, saturating PEA agonist 100%; activation, % at 3 µM; 360,000 tested, 0.99% active; AID 624467;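 active means activation above the mean activation of all test compounds in the run plus 3 SD, cut at about 38% in these data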
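System: CHO-derived RD-HGA16 cells with stable Gα16 and human TAAR1 / Times: 17-24 h plating, Fluo-8 75 min 37 °C, 30 min RT / Technique: calcium-sensitive Fluo-8 signal, excitation 470-495, emission 515-575 nm / Measure: % activation relative to PEA EC100 response / Benchmarks: DMSO and PEA EC100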
MPTP block: permeability transition pore inhibition. isolated mouse mitochondria, Ca2+ swelling absorbance, 30 min. inhibition, % at 10 µM. 360,000 tested, 1.4% active. AID 602449;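 active means inhibition of 50% or more, scaled per plate between neutral and stimulator controls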
TAAR1 ag confirm: confirmation of human TAAR1 agonists; CHO RD-HGA16 TAAR1, Fluo-8 calcium fluorescence; scaled: DMSO 0%, maximal phenethylamine 100%; activation, % at 3 µM; shares compounds with TAAR1 ag; 2,400 tested, 82% active;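 active means activation above a cutoff set at the run's mean compound activation plus 3 SD, cut at about 39% in these data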
Ga16 ag counter: nonselective agonist in parental cells, TAAR1 agonist counter-screen. AID 651787. CHO-Ga16 parental, Fluo-8 calcium fluorescence; normalized to maximal ATP response, DMSO zero. activation, % at 3 µM. shares compounds with TAAR1 ag. 2,400 tested, 50% active;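 active means activation above the run cutoff, the mean activation over all tested wells plus 3 SD, cut at about 12% in these data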
TAAR1 desens: counter-screen for human TAAR1 agonists: agonists that desensitize TAAR1; shares compounds with TAAR1 ag; CHO RD-HGA16 hTAAR1, Fluo-8 calcium, beta-PEA response inhibition; 2,400 tested, 46% active; AID 651951; inhibition, % at 3 µM;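 active means inhibition above the run cutoff, the mean inhibition of all test compounds plus 3 SD, cut at about 49% in these data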;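 further: beta-PEA stimulus applied at its EC80; loss of beta-PEA calcium signal after compound pretreatment read as receptor desensitization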
Ga16 antag count: nonselective Ga16 antagonism, counter-screen. shares compounds with TAAR1 ag. CHO-Ga16 ATP-induced calcium, Fluo-8 fluorescence. inhibition, % at 3 µM. 2,400 tested, 39% active;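 active means inhibition above the plate's mean compound inhibition plus 3 SD, computed per plate, cut at about 22% in these data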
Each line names hits and unclear results; the compound was inactive in the other large screens (follow-up assays come after a bar, where shown).

CCCCOCC1CN(CCCC)S(=O)(=O)c2c(cccc2Sc2ccc(SC)cc2)O1 (centres undefined)	none (no result: GPR7 antagonist, DAGLB inh, MPTP block)
CCOC(=O)c1ccc(NS(=O)(=O)c2ccc(SC)cc2)cc1	TAAR1 ag 46 | TAAR1 ag confirm 40 | Ga16 ag counter 19 | TAAR1 desens inactive | Ga16 antag count 26
c1ccc(CCNCCCOc2cccc3ccccc23)cc1	TAAR1 ag 57.1 | TAAR1 ag confirm 95.1 | Ga16 ag counter 26.4 | TAAR1 desens 87.0 | Ga16 antag count 33.5
COc1cccc(C(C(=O)NC2CCCC2)N2CCN(c3cc(C)ccc3C)CC2)c1OC (centres undefined)	none (no result: GPR7 antagonist, DAGLB inh)
COc1cccc(-c2c(C(=O)N/N=C/c3ccc(C)s3)nnn2-c2nonc2N)c1	TAAR1 ag 65 | TAAR1 ag confirm 87 | Ga16 ag counter 44 | TAAR1 desens inactive | Ga16 antag count inactive
CC1(C)C[C@H](O)[C@]2(CO)[C@H](O)C[C@]3(C)C(=CCC4[C@@]5(C)CC[C@H](O)C(C)(C)C5CC[C@]43C)[C@@H]2C1 (some centres undefined)	TAAR1 ag 51 (no result: GPR7 antagonist) | TAAR1 ag confirm inactive | Ga16 ag counter inactive | TAAR1 desens inactive | Ga16 antag count inactive
COc1ccc(CC(=O)NC(=S)NNC(=O)COc2c(C)cccc2C)cc1	TAAR1 antagonist 53, TAAR1 ag 94 | TAAR1 ag confirm 93 | Ga16 ag counter 61 | TAAR1 desens 64 | Ga16 antag count 47
CC(=C/c1ccccc1)/C=N/n1cnnc1	TAAR1 ag 96 | TAAR1 ag confirm inactive | Ga16 ag counter 59 | TAAR1 desens inactive | Ga16 antag count inactive
Cc1cc(C(=O)CSc2nnc(-c3cccs3)n2Cc2ccccc2)c(C)n1C	none
Fc1cccc(CCN2CCNC[C@H]2Cc2cccc3ccccc23)c1	TAAR1 ag 68 (no result: GPR7 antagonist) | TAAR1 ag confirm 80 | Ga16 ag counter 16 | TAAR1 desens inactive | Ga16 antag count 27
COc1cc(CNc2ncnc3c2ncn3[C@H]2CN(Cc3cccc(C(F)(F)F)c3)C[C@@H](CO)O2)cc(OC)c1OC	none (no result: GPR7 antagonist, DAGLB inh)
COc1ccc(-c2nn(-c3ccccc3)cc2CNC[C@H]2O[C@@H](n3cnc4c(=O)[nH]c(N)nc43)[C@H](O)[C@@H]2O)cc1	none (no result: GPR7 antagonist, DAGLB inh)
CC1(C)CC(=O)C=C(c2ccc(Oc3ccccc3)cc2)C1=O	none (no result: GPR7 antagonist)
CC(=O)c1ccc(OC2(C)CCN(CCOc3ccc(C)cc3)C2)cc1 (centres undefined)	none (no result: GPR7 antagonist, DAGLB inh)
N#Cc1c2ccc([N+](=O)[O-])cc2[n+]([O-])n1-c1ccccc1	none (no result: GPR7 antagonist)
CCCN1C(=O)S/C(=C\c2ccc(N3CCOCC3)o2)C1=O	TAAR1 ag 56 | TAAR1 ag confirm 60 | Ga16 ag counter 53 | TAAR1 desens inactive | Ga16 antag count 44
Nc1nc(-c2ccccc2)cn1/N=C/c1ccccc1	TAAR1 ag 61.5 | TAAR1 ag confirm 93.1 | Ga16 ag counter inactive | TAAR1 desens 70.1 | Ga16 antag count inactive
S=c1[nH]nc(-c2ccncc2)n1/N=C/c1cn(-c2ccccc2)nc1-c1ccccc1	TAAR1 ag 82 (no result: DAGLB inh) | TAAR1 ag confirm 76 | Ga16 ag counter 17 | TAAR1 desens 61 | Ga16 antag count inactive
CCc1cccc2c(C(=O)C(NC(C)CC)c3ccccc3)c[nH]c12 (centres undefined)	none
CCC(C)(C)NC(=O)C(c1cccc(OC)c1)N(C(=O)c1ccn[nH]1)c1cccc(OC)c1 (centres undefined)	TAAR1 ag 50 | TAAR1 ag confirm inactive | Ga16 ag counter 14 | TAAR1 desens inactive | Ga16 antag count 28
S=C(SSC(=S)N1CCOCC1)N1CCOCC1	TAAR1 ag 55.9 (no result: GPR7 antagonist, DAGLB inh) | TAAR1 ag confirm 54.2 | Ga16 ag counter 22.5 | TAAR1 desens inactive | Ga16 antag count inactive
Cn1c(Cc2ccccc2)nc(=O)c2ccccc21	none (no result: GPR7 antagonist, DAGLB inh)
CCc1nc2ccc(C(=O)Nc3ccc(OC)c(OC)c3)cn2c1N(C)CCC(C)C	TAAR1 ag 82 (no result: GPR7 antagonist, DAGLB inh) | TAAR1 ag confirm 99 | Ga16 ag counter 68 | TAAR1 desens inactive | Ga16 antag count inactive
O=C(CCc1nc(-c2ccccc2Cl)no1)NCCc1ccccc1	TAAR1 ag 58 | TAAR1 ag confirm 68 | Ga16 ag counter inactive | TAAR1 desens inactive | Ga16 antag count inactive
CC1(c2ccc(Cl)cc2)NC(=O)N(CC(=O)N2CCN(C(=O)c3cccs3)CC2)C1=O (centres undefined)	none (no result: GPR7 antagonist)
CCC(C)[C@H]1CNCCN1CCc1cc(C(F)(F)F)cc(C(F)(F)F)c1 (some centres undefined)	TAAR1 ag 48.6 (no result: GPR7 antagonist) | TAAR1 ag confirm 59.4 | Ga16 ag counter 22.5 | TAAR1 desens inactive | Ga16 antag count inactive
COc1ccc(OCC(=O)NNC(=S)NC(=O)C2CC2)cc1	none
COc1ccccc1NC(=O)C(=O)NCC(c1ccco1)N1CCc2ccccc2C1 (centres undefined)	TAAR1 ag 83 (no result: GPR7 antagonist) | TAAR1 ag confirm 64 | Ga16 ag counter inactive | TAAR1 desens inactive | Ga16 antag count inactive
CCCCNc1cccc2c1S(=O)(=O)N[C@H](CC(C)C)CO2	none (no result: GPR7 antagonist, DAGLB inh, MPTP block)
C[C@H](CO)N1C[C@H](C)[C@H](CN(C)C(=O)NC2CCCCC2)OCc2cnnn2CCCC1=O	none (no result: GPR7 antagonist, DAGLB inh, MPTP block)
Clc1ccc(Cn2ncc3c(N4CCCCC4)ncnc32)cc1	TAAR1 antagonist 52, TAAR1 ag 48 | TAAR1 ag confirm 45 | Ga16 ag counter 24 | TAAR1 desens inactive | Ga16 antag count 24
CCNC(=S)Nc1ccc(Cl)cc1	none
COc1cccc(N2CCN(C3C4CC5CC(C4)CC3C5)CC2)c1 (centres undefined)	TAAR1 ag 41 | TAAR1 ag confirm 56 | Ga16 ag counter 19 | TAAR1 desens inactive | Ga16 antag count inactive
CC1CCN(S(=O)(=O)c2ccc3c(c2)C(Cl)(Cl)C(=O)N3)CC1	none (no result: GPR7 antagonist)
COc1ccc(C2c3[nH]c4ccccc4c3C[C@H]3C(=O)N(CCCO)CC(=O)N23)cc1OC (some centres undefined)	none
CC(C)C[C@H]1CNC(=S)N1C[C@H]1CCCN1C[C@H](Cc1ccc(O)cc1)N1C[C@H](CC(C)C)N(CCc2ccccc2)C1=S	none (no result: GPR7 antagonist, DAGLB inh)
CCc1c(-c2ccc(OC)cc2)ncn1Cc1cccc(-c2ccccc2)c1	none (no result: GPR7 antagonist, DAGLB inh)
